Test results published in ChEMBL document CHEMBL5335788, “Synthesis and evaluation of aromatic BDSF bioisosteres on biofilm formation and colistin sensitivity in pathogenic bacteria” (Eur J Med Chem, 2023).
The source made the active and inactive calls. No cut-off for these calls is given here.

Each molecule was assayed on Pseudomonas aeruginosa (assay: Inhibition of biofilm formation in Pseudomonas aeruginosa PAO1 at 0.05 mM incubated for 24 hrs by crystal violet method). Conditions: not given.
Assay type: functional, organism-based
Summary of the method: (§1)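 Crystal violet assay in LB: log-phase bacteria at final 1×10^5 cfu/mL with sulfonamide at final 0.05 mM, 24 h at 37 °C. Biomass read at OD620, then wells washed, biofilm heat-fixed 65 °C 15 min, stained 0.1% crystal violet 15 min, dye eluted in 30% acetic acid, OD550 read. Neat DMSO control taken as 100%. Duplicates, at least two independent experiments; one-way ANOVA.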

SMILES	inhibition
CCCCCCCCCc1ccccc1C(=O)NS(=O)(=O)c1ccc(C(C)(C)C)cc1	inactive
CCCCCCCCCc1ccccc1C(=O)NS(=O)(=O)c1ccc(OC)cc1	inactive
CCCCCCCCCc1ccccc1C(=O)NS(=O)(=O)c1ccc(Br)cc1	inactive
CCCCCCCCCc1ccccc1C(=O)NS(=O)(=O)c1ccccc1F	inactive

Each molecule was assayed on Escherichia coli (assay: Inhibition of biofilm formation in Escherichia coli ATCC 9637 at 0.05 mM incubated for 24 hrs by crystal violet method relative to control). Conditions: ATCC 9637, 24 h.
Assay type: functional
Summary of the method: as §1

SMILES	inhibition at 50 µM [%]
CCCCCCCCCc1ccccc1C(=O)NS(=O)(=O)c1ccc(Br)cc1	> 59

What follows are molecules tested on Escherichia coli (assay: Potentiation of colistin-induced antibacterial activity against Escherichia coli ATCC 9637 assessed as colistin MIC at 50 uM incubated for 20 hrs by susceptibility testing (reference value: 0.125 to 0.25 ug/ml)). Conditions: not given.
Assay type: functional
Summary of the method: (§2)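 Colistin MIC by broth microdilution in cation-adjusted Mueller-Hinton broth, log-phase cells at final 5×10^5 cfu/mL. Two-fold colistin dilutions in duplicate with sulfonamide at final 0.05 mM (from 10 mM DMSO stock); 20 h at 37 °C. OD550 read. MIC taken as the lowest colistin level reducing growth ≥80% versus growth control. At least two replicates.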

SMILES	MIC [µg/mL]
CCCCCCCCCc1ccccc1C(=O)NS(=O)(=O)c1ccc(C(C)(C)C)cc1	0.5
CCCCCCCCCc1ccccc1C(=O)NS(=O)(=O)c1ccc(OC)cc1	0.25
CCCCCCCCCc1ccccc1C(=O)NS(=O)(=O)c1ccc(Br)cc1	> 1
CCCCCCCCCc1ccccc1C(=O)NS(=O)(=O)c1ccccc1F	0.25

The molecules below were run on Pseudomonas aeruginosa (assay: Potentiation of colistin-induced antibacterial activity against Pseudomonas aeruginosa assessed as colistin MIC at 50 uM incubated for 20 hrs by susceptibility testing (reference value: 1 to 2 ug/ml)). Conditions: not given.
Assay type: functional
Summary of the method: as §2

SMILES	MIC [µg/mL]
CCCCCCCCCc1ccccc1C(=O)NS(=O)(=O)c1ccc(C(C)(C)C)cc1	1
CCCCCCCCCc1ccccc1C(=O)NS(=O)(=O)c1ccc(OC)cc1	1
CCCCCCCCCc1ccccc1C(=O)NS(=O)(=O)c1ccc(Br)cc1	8
CCCCCCCCCc1ccccc1C(=O)NS(=O)(=O)c1ccccc1F	1

Each molecule was assayed on Pseudomonas aeruginosa (assay: Antimicrobial activity against Pseudomonas aeruginosa PAO1 assessed as microbial growth inhibition at 50 uM incubated for 20 hrs by broth microdilution method). Conditions: not given.
Assay type: functional, organism-based
Summary of the method: (§3)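 Overnight cultures in cation-adjusted Mueller-Hinton broth, subcultured 1:100; log-phase cells at final 1×10^5 cfu/mL exposed to sulfonamide at final 0.05 mM (from 10 mM DMSO stock) for 20 h at 37 °C. OD550 read after shaking. Growth expressed as percent of 0.5% DMSO control wells. Screened at least twice.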

SMILES	growth inhibition (GI)
CCCCCCCCCc1ccccc1C(=O)NS(=O)(=O)c1ccc(C(C)(C)C)cc1	inactive
CCCCCCCCCc1ccccc1C(=O)NS(=O)(=O)c1ccc(OC)cc1	inactive
CCCCCCCCCc1ccccc1C(=O)NS(=O)(=O)c1ccc(Br)cc1	inactive
CCCCCCCCCc1ccccc1C(=O)NS(=O)(=O)c1ccccc1F	inactive

What follows are molecules tested on Burkholderia multivorans (assay: Inhibition of biofilm formation in Burkholderia multivorans B10 at 0.05 mM incubated for 24 hrs by crystal violet method relative to control). Conditions: B10, 24 h.
Assay type: functional
Summary of the method: as §1

SMILES	inhibition at 50 µM [%]
CCCCCCCCCc1ccccc1C(=O)NS(=O)(=O)c1ccc(C(C)(C)C)cc1	> 35
CCCCCCCCCc1ccccc1C(=O)NS(=O)(=O)c1ccc(Br)cc1	31

What follows are molecules tested on Burkholderia multivorans (assay: Potentiation of colistin-induced antibacterial activity against Burkholderia multivorans B10 assessed as colistin MIC at 50 uM incubated for 20 hrs by susceptibility testing (Rvb > 128 ug/ml)). Conditions: not given.
Assay type: functional
Summary of the method: as §2

SMILES	MIC [µg/mL]
CCCCCCCCCc1ccccc1C(=O)NS(=O)(=O)c1ccc(C(C)(C)C)cc1	> 128
CCCCCCCCCc1ccccc1C(=O)NS(=O)(=O)c1ccc(OC)cc1	> 128
CCCCCCCCCc1ccccc1C(=O)NS(=O)(=O)c1ccc(Br)cc1	> 128
CCCCCCCCCc1ccccc1C(=O)NS(=O)(=O)c1ccccc1F	> 128

These molecules were tested on Burkholderia cepacia (assay: Inhibition of biofilm formation in Burkholderia cepacia R6193 clinical isolate at 0.05 mM incubated for 24 hrs by crystal violet method). Conditions: not given.
Assay type: functional, organism-based
Summary of the method: as §1

SMILES	inhibition
CCCCCCCCCc1ccccc1C(=O)NS(=O)(=O)c1ccc(Br)cc1	inactive

These molecules were tested on Acinetobacter baumannii (assay: Antimicrobial activity against Acinetobacter baumannii ATCC 15308 assessed as microbial growth inhibition at 50 uM incubated for 20 hrs by broth microdilution method). Conditions: not given.
Assay type: functional, organism-based
Summary of the method: as §3

SMILES	growth inhibition (GI)
CCCCCCCCCc1ccccc1C(=O)NS(=O)(=O)c1ccc(C(C)(C)C)cc1	inactive
CCCCCCCCCc1ccccc1C(=O)NS(=O)(=O)c1ccc(OC)cc1	inactive
CCCCCCCCCc1ccccc1C(=O)NS(=O)(=O)c1ccc(Br)cc1	inactive
CCCCCCCCCc1ccccc1C(=O)NS(=O)(=O)c1ccccc1F	inactive

The molecules below were run on Escherichia coli (assay: Antimicrobial activity against Escherichia coli ATCC 9637 assessed as microbial growth inhibition at 50 uM incubated for 20 hrs by broth microdilution method). Conditions: not given.
Assay type: functional, organism-based
Summary of the method: as §3

SMILES	growth inhibition (GI)
CCCCCCCCCc1ccccc1C(=O)NS(=O)(=O)c1ccc(C(C)(C)C)cc1	inactive
CCCCCCCCCc1ccccc1C(=O)NS(=O)(=O)c1ccc(OC)cc1	inactive
CCCCCCCCCc1ccccc1C(=O)NS(=O)(=O)c1ccc(Br)cc1	inactive
CCCCCCCCCc1ccccc1C(=O)NS(=O)(=O)c1ccccc1F	inactive

The molecules below were run on Acinetobacter baumannii (assay: Inhibition of biofilm formation in Acinetobacter baumannii ATCC 15308 at 0.05 mM incubated for 24 hrs by crystal violet method relative to control). Conditions: ATCC 15308, 24 h.
Assay type: functional
Summary of the method: as §1

SMILES	inhibition at 50 µM [%]
CCCCCCCCCc1ccccc1C(=O)NS(=O)(=O)c1ccc(OC)cc1	41
CCCCCCCCCc1ccccc1C(=O)NS(=O)(=O)c1ccc(Br)cc1	8
CCCCCCCCCc1ccccc1C(=O)NS(=O)(=O)c1ccccc1F	27

These molecules were tested on Stenotrophomonas maltophilia (assay: Potentiation of colistin-induced antibacterial activity against Stenotrophomonas maltophilia K279a assessed as colistin MIC at 50 uM incubated for 20 hrs by susceptibility testing (reference value: 2 to 8 ug/ml)). Conditions: not given.
Assay type: functional
Summary of the method: as §2

SMILES	MIC [µg/mL]
CCCCCCCCCc1ccccc1C(=O)NS(=O)(=O)c1ccc(C(C)(C)C)cc1	4
CCCCCCCCCc1ccccc1C(=O)NS(=O)(=O)c1ccc(OC)cc1	1
CCCCCCCCCc1ccccc1C(=O)NS(=O)(=O)c1ccc(Br)cc1	2
CCCCCCCCCc1ccccc1C(=O)NS(=O)(=O)c1ccccc1F	1

The molecules below were run on Burkholderia cenocepacia (assay: Potentiation of colistin-induced antibacterial activity against Burkholderia cenocepacia 289 assessed as colistin MIC at 50 uM incubated for 20 hrs by susceptibility testing (Rvb > 256 ug/ml)). Conditions: not given.
Assay type: functional
Summary of the method: as §2

SMILES	MIC [µg/mL]
CCCCCCCCCc1ccccc1C(=O)NS(=O)(=O)c1ccc(C(C)(C)C)cc1	> 256
CCCCCCCCCc1ccccc1C(=O)NS(=O)(=O)c1ccc(OC)cc1	> 256
CCCCCCCCCc1ccccc1C(=O)NS(=O)(=O)c1ccc(Br)cc1	> 256
CCCCCCCCCc1ccccc1C(=O)NS(=O)(=O)c1ccccc1F	> 256

What follows are molecules tested on Stenotrophomonas maltophilia (assay: Inhibition of biofilm formation in Stenotrophomonas maltophilia K279a clinical isolate of rpf-1 subpopulation at 0.05 mM incubated for 24 hrs by crystal violet method). Conditions: not given.
Assay type: functional, organism-based
Summary of the method: as §1

SMILES	inhibition
CCCCCCCCCc1ccccc1C(=O)NS(=O)(=O)c1ccc(C(C)(C)C)cc1	inactive
CCCCCCCCCc1ccccc1C(=O)NS(=O)(=O)c1ccc(OC)cc1	inactive
CCCCCCCCCc1ccccc1C(=O)NS(=O)(=O)c1ccc(Br)cc1	inactive
CCCCCCCCCc1ccccc1C(=O)NS(=O)(=O)c1ccccc1F	inactive

The molecules below were run on Acinetobacter baumannii (assay: Potentiation of colistin-induced antibacterial activity against Acinetobacter baumannii ATCC 15308 assessed as colistin MIC at 50 uM incubated for 20 hrs by susceptibility testing (reference value: 0.25 to 0.5 ug/ml)). Conditions: not given.
Assay type: functional
Summary of the method: as §2

SMILES	MIC [µg/mL]
CCCCCCCCCc1ccccc1C(=O)NS(=O)(=O)c1ccc(C(C)(C)C)cc1	0.5
CCCCCCCCCc1ccccc1C(=O)NS(=O)(=O)c1ccc(OC)cc1	0.25
CCCCCCCCCc1ccccc1C(=O)NS(=O)(=O)c1ccc(Br)cc1	2
CCCCCCCCCc1ccccc1C(=O)NS(=O)(=O)c1ccccc1F	0.25

The molecules below were run on Burkholderia cepacia (assay: Potentiation of colistin-induced antibacterial activity against Burkholderia cepacia R6193 assessed as colistin MIC at 50 uM incubated for 20 hrs by susceptibility testing (Rvb > 256 ug/ml)). Conditions: not given.
Assay type: functional
Summary of the method: as §2

SMILES	MIC [µg/mL]
CCCCCCCCCc1ccccc1C(=O)NS(=O)(=O)c1ccc(C(C)(C)C)cc1	> 256
CCCCCCCCCc1ccccc1C(=O)NS(=O)(=O)c1ccc(OC)cc1	> 256
CCCCCCCCCc1ccccc1C(=O)NS(=O)(=O)c1ccc(Br)cc1	> 256
CCCCCCCCCc1ccccc1C(=O)NS(=O)(=O)c1ccccc1F	> 256
